Laboratory results from ChEMBL document CHEMBL1131117, “Pyrimidine thioethers: a novel class of HIV-1 reverse transcriptase inhibitors with activity against BHAP-resistant HIV” (J Med Chem, 1998).

Legend:
[1] = system: Human immunodeficiency virus type 1 reverse transcriptase (Human immunodeficiency virus 1), Q72547 [P236L]; assay: Inhibitory activity against HIV-1 reverse transcriptase (P236L) at 10 uM dose
Summary of the method: (§1)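 Recombinant HIV-1 RT homodimers (wild type or P236L mutant) were tested with compound at a single 10 µM concentration and reported as % inhibition. Reactions ran at 28 °C for 10 min and were stopped with 10% trichloroacetic acid. Acid-precipitated product was collected on glass fibre filters and counted for radioactivity.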

[2] = biological target: Human immunodeficiency virus type 1 reverse transcriptase (Human immunodeficiency virus 1) (UniProt Q72547); assay: Inhibitory activity against HIV-1 reverse transcriptase (wild type) at 10 uM dose; summary of the method: as §1
[3] = system: MT4; assay: concentration of drug that inhibited p24 production by 90% in infected MT-4 cells against HIV-1-WT; type: functional; conditions: Homo sapiens
[4] = system: MT4; assay: concentration of drug that inhibited p24 production by 90% in infected MT-4 cells against HIV-1MF-DLV; type: functional; conditions: Homo sapiens
[5] = biological target: Human immunodeficiency virus type 1 reverse transcriptase (Human immunodeficiency virus 1, UniProt Q72547, P236L); assay: Inhibition of HIV-1 reverse transcriptase (P236L)
Summary of the method: (§2)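 HIV-1 RT homodimers (wild type or P236L) were assayed by radiolabel incorporation at 28 °C for 10 min and stopped with 10% trichloroacetic acid. Acid-insoluble product was filter-captured and counted. IC50 was derived from inhibition measured at eight drug concentrations.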

[6] = biological target: T1, Human immunodeficiency virus type 1 reverse transcriptase (Human immunodeficiency virus 1, UniProt Q72547); assay: Inhibition of HIV-1 reverse transcriptase (wild type)
Summary of the method: (§3)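 Wild-type HIV-1 RT homodimer run at 28 °C for 10 min. The reaction is stopped with 10% (v/v) trichloroacetic acid, and the acid-precipitated product is collected on glass fiber filters and counted for radioactivity. Compounds are screened as % inhibition at 10 µM, and IC50 values are determined from eight drug concentrations.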

[7] = system: Human immunodeficiency virus type 1 reverse transcriptase (Human immunodeficiency virus 1), Q72547 [P236L]; assay: inhibitory activity against HIV-1 reverse transcriptase (P236L) at 10 uM dose (IC50 determined in 8 drug concentrations); summary of the method: as §2
[8] = biological target: Human immunodeficiency virus type 1 reverse transcriptase (Human immunodeficiency virus 1) (UniProt Q72547); assay: inhibitory activity against HIV-1 reverse transcriptase (wild type) at 10 uM dose (IC50 determined in 8 drug concentrations); summary of the method: as §2
[9] = system: MT4; assay: Concentration of drug that inhibited p24 production by 90% in infected MT-4 cells against HIV-1-WT; type: functional; conditions: Homo sapiens
[10] = system: MT4; assay: Concentration of drug that inhibited p24 production by 90% in infected MT-4 cells against HIV-1MF-DLV; type: functional; conditions: Homo sapiens
[11] = biological target: Human immunodeficiency virus type 1 reverse transcriptase (Human immunodeficiency virus 1) (UniProt Q72547); assay: inhibitory activity against HIV-1 reverse transcriptase (wild type) at 10 uM dose; summary of the method: as §1
[12] = biological target: T1, Human immunodeficiency virus type 1 reverse transcriptase; assay: inhibitory activity against HIV-1 reverse transcriptase (wild type; summary of the method: as §3

| Compound | inhibition [1] | inhibition [2] | also measured |
| --- | --- | --- | --- |
| Cc1cc(N)nc(SCc2ccccc2)n1 | 4% | 0% | – |
| COc1ccc(CSc2nc(N)cc(Cl)n2)cc1 | 63% | 25% | – |
| Nc1cc(Cl)nc(SCc2cccc3ccccc23)n1 | 96% | 89% | – |
| OCCCNc1cc(Cl)nc(SCc2ccccc2)n1 | 3% | 17% | – |
| Nc1cc(Cl)nc(SCc2ccc3ccccc3c2)n1 | – | – | IC90 [3]: 220 nM; IC90 [4]: 2760 nM; IC50 [5]: 150 nM; IC50 [6]: 460 nM; inhibition [7]: 96%; inhibition [8]: 87% |
| Nc1cc(Cl)nc(SCc2ccc3c(c2)OCO3)n1 | 95% | 82% | – |
| Nc1cc(Cl)nc(SCc2cccc(I)c2)n1 | 89% | – | – |
| Nc1cc(Cl)nc([S+]([O-])Cc2ccc3ccccc3c2)n1 (stereo not given) | 75% | 45% | – |
| Cc1ccc(CSc2nc(N)cc(Cl)n2)cc1 | 5% | 3% | – |
| Nc1cc(Cl)nc(SCC(=O)O)n1 | 0% | 0% | – |
| CCNC(=O)/C=C/CSc1nc(N)cc(Cl)n1 | 55% | 40% | – |
| COC(=O)c1cccc(CSc2nc(N)cc(Cl)n2)c1 | 94% | 93% | IC50 [5]: 230 nM; IC50 [6]: 330 nM |
| Clc1cc(N2CCCC2)nc(SCc2ccccc2)n1 | 41% | 35% | – |
| CCN(CC)C(=O)CSc1nc(N)cc(Cl)n1 | 14% | 14% | – |
| N#Cc1cc(N)nc(SCc2ccc3ccccc3c2)n1 | 93% | 84% | – |
| Nc1cc(Cl)nc(CCc2ccc3ccccc3c2)n1 | 12% | – | – |
| COc1cccc(CSc2nc(N)cc(Cl)n2)c1 | 97% | 70% | IC90 [9]: 270 nM; IC90 [10]: 3210 nM; IC50 [5]: 160 nM; IC50 [6]: 980 nM |
| Clc1cc(N2CCCCC2)nc(SCc2ccccc2)n1 | 47% | 47% | – |
| C/C=C/CSc1nc(N)cc(Cl)n1 | 47% | 5% | – |
| Nc1cc(Cl)nc(SCCc2ccccc2)n1 | 12% | 33% | – |
| CCCCCCCCCSc1nc(N)cc(Cl)n1 | 0% | 0% | – |
| NNc1cc(Cl)nc(SCc2ccccc2)n1 | 31% | – | – |

| Compound | inhibition [1] | inhibition [2] | also measured |
| --- | --- | --- | --- |
| Clc1cc(NC2CCCCC2)nc(SCc2ccccc2)n1 | 6% | 26% | – |
| Nc1cc(Cl)nc(OCc2ccccc2)n1 | 44% | 1% | – |
| Nc1cc(Cl)nc(SCC2CCCCC2)n1 | 13% | 37% | – |
| Nc1cc(Cl)nc(SCc2cccc(F)c2)n1 | 79% | – | – |
| Nc1cc(Cl)nc(SC/C=C/c2ccccc2)n1 | 98% | 96% | IC90 [3]: 150 nM; IC90 [4]: 5050 nM; IC50 [5]: 70 nM; IC50 [6]: 190 nM |
| Cc1cccc(CSc2nc(N)cc(Cl)n2)c1 | – | – | IC90 [3]: 110 nM; IC90 [4]: 1760 nM; IC50 [5]: 50 nM; IC50 [6]: 280 nM; inhibition [7]: 98%; inhibition [8]: 96% |
| CCOC(=O)CCSc1nc(N)cc(Cl)n1 | 7% | 11% | – |
| Nc1ccnc(SCc2ccc3ccccc3c2)n1 | 71% | – | inhibition [11]: 50% |
| COC(=O)c1ccc(CSc2nc(N)cc(Cl)n2)cc1 | 15% | 6% | – |
| Nc1cc(Cl)nc(SCC2=CCCc3ccccc32)n1 | 88% | 47% | IC50 [5]: 600 nM; IC50 [6]: 16000 nM |
| Nc1cc(Cl)nc(NCc2ccc3ccccc3c2)n1 | 17% | 9% | – |
| Clc1cc(-n2ccnc2)nc(SCc2ccc3ccccc3c2)n1 | 17% | 12% | – |
| CCN(CC)C(=O)/C=C/CSc1nc(N)cc(Cl)n1 | – | – | IC90 [3]: 20 nM; IC90 [4]: 110 nM; IC50 [5]: 50 nM; IC50 [6]: 60 nM; inhibition [7]: 99%; inhibition [8]: 98% |
| Nc1cc(Cl)nc([S+]([O-])Cc2cccc(Br)c2)n1 (stereo not given) | 40% | – | – |
| Nc1cc(Cl)nc(SCc2cccc(Br)c2)n1 | 97% | 94% | IC90 [3]: 350 nM; IC90 [4]: 4520 nM; IC50 [5]: 140 nM; IC50 [6]: 760 nM |
| Nc1cc(Cl)nc(SCc2cc(Br)cc(Br)c2)n1 | 73% | – | – |
| CC(=O)Nc1cc(Cl)nc(SCc2ccc3ccccc3c2)n1 | 53% | 30% | – |
| Nc1cc(Cl)nc(S(=O)(=O)Cc2cccc(Br)c2)n1 | 14% | – | – |
| Nc1cc(Cl)nc(SCc2ccc(Cl)c(Cl)c2)n1 | 94% | 80% | IC50 [5]: 62 nM; IC50 [6]: 490 nM |
| CCOC(=O)c1cc(N)nc(SCc2ccc3ccccc3c2)n1 | 24% | 17% | – |
| CC(C)(C)c1ccc(CSc2nc(N)cc(Cl)n2)cc1 | 56% | 37% | – |
| Cc1cccc(COc2nc(N)cc(Cl)n2)c1 | 72% | 25% | – |

| Compound | inhibition [1] | inhibition [2] | also measured |
| --- | --- | --- | --- |
| Nc1cc(Cl)nc(SCc2cc3c(cc2Cl)OCO3)n1 | 99% | 98% | IC50 [5]: 16 nM; IC50 [12]: 85 nM |
| CCCNc1cc(Cl)nc(SCc2ccccc2)n1 | 30% | 14% | – |
| Nc1cc(Cl)nc(SCc2ccccc2)n1 | – | – | IC50 [5]: 1470 nM; IC50 [6]: 6660 nM |
| Nc1cc(Cl)nc(SCc2cccc(C(F)(F)F)c2)n1 | 91% | 80% | – |
| Nc1cc(O)nc(SCc2ccc3ccccc3c2)n1 | 4% | 10% | – |
| CC1(C)CCC(C)(C)c2cc(CSc3nc(N)cc(Cl)n3)ccc21 | 23% | 7% | – |
| Nc1cc(Cl)nc(SCC2=Cc3ccccc3CC2)n1 | 87% | 71% | – |
| CN(C)C(=O)/C=C/CSc1nc(N)cc(Cl)n1 | – | – | IC90 [3]: 90 nM; IC90 [4]: 740 nM; IC50 [5]: 70 nM; IC50 [6]: 200 nM; inhibition [7]: 99%; inhibition [8]: 99% |
| COC(=O)/C=C/CSc1nc(N)cc(Cl)n1 | 93% | 78% | IC50 [5]: 930 nM; IC50 [6]: 5250 nM |
| Nc1cc(Cl)nc(SCc2ccc(-c3ccccc3)cc2)n1 | 20% | 8% | – |
| Clc1cc(Cl)nc(SCc2ccccc2)n1 | 25% | 19% | – |
| Nc1cc(Cl)nc(OCc2cccc3ccccc23)n1 | 67% | 2% | – |
| Nc1cc(Cl)nc(OCc2ccc3ccccc3c2)n1 | 80% | 63% | – |
| Clc1cc(-c2ccccc2)nc(SCc2ccc3ccccc3c2)n1 | 5% | – | – |
| Nc1cc(N2CCCC2)nc(SCc2ccccc2)n1 | 0% | 3% | – |
| Clc1cc(Cl)nc(SCc2ccc3ccccc3c2)n1 | 23% | 0% | – |
| Nc1cc(Cl)nc(SCc2cccc(Cl)c2)n1 | 65% | – | – |
| Cc1ccccc1CSc1nc(N)cc(Cl)n1 | 0% | 2% | – |
| Nc1cc(Cl)nc(SCc2cc(Cl)cc(Cl)c2)n1 | 65% | – | – |
| Nc1cc(C(F)(F)F)nc(SCc2ccc3ccccc3c2)n1 | 94% | 94% | IC50 [5]: 430 nM; IC50 [6]: 290 nM |
| Clc1ccnc(SCc2ccc3ccccc3c2)n1 | 86% | 61% | – |
